Measured values as given in ChEMBL document CHEMBL2311265, “5'-Phosphate and 5'-phosphonate ester derivatives of (N)-methanocarba adenosine with in vivo cardioprotective activity” (J Med Chem, 2013).
≈ marks a conversion by molar mass, not a printed value. Calls of active or inactive are those of the source. No cut-off for these calls is given here.

Experiments:
[1] = tested on: Mus musculus; assay: Cardioprotective activity in BL6 mouse LAD ligation ischemic heart failure model assessed as change in infarct size at 10 uM, sc administered as infusion at 24 hrs post-LAD ligation for 1 month relative to control; format: functional, organism-based
Outline: (§1)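 Permanent LAD ligation in 12-week-old WT BL6 mice under intraperitoneal ketamine (100 mg/kg) and xylazine (10 mg/kg). Starting within 24 h, agents in PBS pH 7.4 at 10 µM were infused by mini-osmotic pump at 6 µL per d for 28 d. Controls were vehicle-infused WT mice and cardiac P2X4R-overexpressing transgenic mice. Infarct size was taken after heart-function measurement, from formalin-fixed, paraffin 4-µm Masson's trichrome sections, as infarct length over endocardial plus epicardial circumference. One-way ANOVA with Newman-Keuls test.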

[2] = tested on: Mus musculus; assay: Cardioprotective activity in BL6 mouse LAD ligation ischemic heart failure model assessed as fractional shortening at 10 uM, sc administered as infusion at 24 hrs post LAD ligation for 28 days by echocardiography (reference value: 17.33 +/- 1.36%); format: functional
[3] = tested on: Mus musculus; assay: Ex-vivo cardioprotective activity in BL6 mouse LAD ligation ischemic heart failure model assessed as change in infarct size at 10 uM, sc administered as infusion at 24 hrs post LAD ligation for 28 days relative to control; format: functional, organism-based; outline: as §1
[4] = tested on: Mus musculus; assay: Ex-vivo cardioprotective activity in BL6 mouse LAD ligation ischemic heart failure model assessed as left ventricular rate of pressure change in isolated heart at 10 uM, sc administered as infusion at 24 hrs post LAD ligation for 28 days (reference value: 6156 +/- 356 mmHg/s); format: functional
Outline: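 LAD-ligated BL6 mice were infused via mini-osmotic pump with 10 µM in PBS pH 7.4 at 6 µL per day for 28 days. Isolated working hearts then ejected buffered perfusate against a constant 56 mmHg hydrostatic afterload, and LV +dP/dt was recorded. Mean ± SEM against vehicle-infused controls; one-way ANOVA with Newman-Keuls.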

[5] = tested on: Plasma; assay: Metabolic stability of the compound in rat plasma at 1.09 mM by HPLC analysis; format: ADME, cell-free; settings: 1090 µM
Outline: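 Incubation with rat plasma at 37°C for 24 h, and checked for hydrolysis.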

[6] = tested on: Liver; assay: Metabolic stability of the compound in mouse liver microsomes by HPLC analysis; format: ADME, Microsome
Outline: (§2)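 Incubation with mouse or rat liver microsomes at 37°C for 24 h, and checked for hydrolysis.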

[7] = tested on: Liver microsomes; assay: Metabolic stability of the compound in rat liver microsomes by HPLC analysis; format: ADME, Microsome; outline: as §2
[8] = Chemical stability of the compound in aqueous medium at pH 11 at 50 degC after 24 hrs by HPLC analysis; format: physicochemical; settings: buffer, pH 11, 24 h
Outline: (§3)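 Incubation for 24 h in aqueous medium at pH 1 or pH 11, 50°C, and checked for hydrolysis.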

[9] = Chemical stability of the compound in aqueous medium at pH 1 at 50 degC after 24 hrs by HPLC analysis; format: physicochemical; settings: buffer, pH 1, 24 h; outline: as §3
[10] = Aqueous solubility of the compound after 1 hr; format: physicochemical; settings: buffer
Outline: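 Excess solid stirred in water, supernatant removed and lyophilized; solubility calculated from the mass of solid recovered.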

[11] = tested on: Mus musculus; assay: Cardioprotective activity in mouse overexpressing clasequestrin assessed as increase in LV posterior wall thickness during diastole at 10 uM, sc administered as infusion for 2 weeks relative to control; format: functional, organism-based
Outline: (§4)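 CSQ-overexpressing mice with heart failure, 2-week infusion (n=5). Outcome is LV septal and posterior wall thickness versus normal-saline-infused CSQ mice. Values are mean ± standard error.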

[12] = tested on: Mus musculus; assay: Cardioprotective activity in mouse overexpressing clasequestrin assessed as increase in LV posterior wall thickness during systole at 10 uM, sc administered as infusion for 2 weeks relative to control; format: functional, organism-based; outline: as §4
[13] = tested on: Mus musculus; assay: Cardioprotective activity in mouse overexpressing clasequestrin assessed as increase in LV septal wall thickness during systole at 10 uM, sc administered as infusion for 2 weeks relative to control; format: functional, organism-based; outline: as §4
[14] = tested on: Mus musculus; assay: Cardioprotective activity in mouse overexpressing clasequestrin assessed as prevention of LV wall thinning at 10 uM, sc administered as infusion for 2 weeks; format: functional, organism-based; outline: as §4
[15] = tested on: Mus musculus; assay: Cardioprotective activity in mouse overexpressing clasequestrin assessed as increase in fractional shortening at 10 uM, sc administered as infusion for 2 weeks relative to control; format: functional, organism-based
[16] = tested on: Mus musculus; assay: Cardioprotective activity in mouse overexpressing clasequestrin assessed as increase in fractional shortening at 3.3 uM, sc administered as infusion for 2 weeks relative to control; format: functional, organism-based
[17] = organism: Mus musculus; assay: Agonist activity at P2XR receptor in wild type BL6 mouse cardiac ventricular myocytes assessed as increase in contraction shortening
Outline: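 Adult wild-type murine cardiac ventricular myocytes; contraction shortening recorded at basal control, during drug exposure and after washout. Data are mean ± standard error (13 or 8 myocytes per agent).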

[18] = tested on: Mus musculus; assay: Cardioprotective activity in mouse overexpressing clasequestrin assessed as LV septal wall thickness at 10 uM, sc administered as infusion for 2 weeks (reference value: 0.45 +/- 0.007 mm); format: functional
[19] = tested on: Mus musculus; assay: Cardioprotective activity in mouse overexpressing clasequestrin assessed as LV posterior wall thickness at 10 uM, sc administered as infusion for 2 weeks (reference value: 0.45 +/- 0.007 mm); format: functional

## CCOP(=O)(C[C@@]12C[C@@H]1[C@@H](n1cnc3c(N)nc(I)nc31)[C@H](O)[C@@H]2O)OCC
[1]
  Activity: inactive
[2]
  Activity: 23.05%

## [2H]C([2H])(OP(=O)(OCC)OCC)[C@@]12C[C@@H]1[C@@H](n1cnc3c(N)nc(Cl)nc31)[C@H](O)[C@@H]2O
[2]
  Activity: 21.48%

## CC(C)(C)OP(=O)(OC[C@@]12C[C@@H]1[C@@H](n1cnc3c(N)nc(Cl)nc31)[C@H](O)[C@@H]2O)OC(C)(C)C
[3]
  Activity: inactive
[4]
  Activity: 6681 mmHg/s
[1]
  Activity: inactive
[2]
  Activity: 24.07%

## CC(C)OP(=O)(CC[C@@]12C[C@@H]1[C@@H](n1cnc3c(N)nc(Cl)nc31)[C@H](O)[C@@H]2O)OC(C)C
[5]
  Stability: Stable
[6]
  Stability: Stable
[7]
  Stability: Stable
[8]
  Stability: Stable
[9]
  Stability: Stable
[10]
  solubility: 7.25 mM (≈ 3.44 mg/mL)
[11]
  Activity: Active
[12]
  Activity: Active
[13]
  Activity: Active

## Nc1nc(I)nc2c1ncn2[C@H]1[C@H](O)[C@H](O)[C@]2(CP(=O)(O)O)C[C@H]12
[14]
  Activity: inactive
[15]
  Activity: inactive
[3]
  Activity: inactive
[4]
  Activity: 6581 mmHg/s
[1]
  Activity: inactive

## CC(C)OP(=O)(OC[C@@]12C[C@@H]1[C@@H](n1cnc3c(N)nc(Cl)nc31)[C@H](O)[C@@H]2O)OC(C)C
[1]
  Activity: inactive
[2]
  Activity: 25.77%

## CCOP(=S)(OCC)OC[C@@]12C[C@@H]1[C@@H](n1cnc3c(N)nc(Cl)nc31)[C@H](O)[C@@H]2O
[1]
  Activity: inactive

## Nc1nc(Cl)nc2c1ncn2[C@H]1[C@H](O)[C@H](O)[C@]2(CCP(=O)(O)O)C[C@H]12
[16]
  Activity: Active
[15]
  Activity: Active
[17]
  Activity: Active

## [2H]C([2H])(OP(=O)(O)O)[C@@]12C[C@@H]1[C@@H](n1cnc3c(N)nc(Cl)nc31)[C@H](O)[C@@H]2O
[2]
  Activity: 23.06%

## CCOP(=S)(OCC)SC[C@@]12C[C@@H]1[C@@H](n1cnc3c(N)nc(Cl)nc31)[C@H](O)[C@@H]2O
[1]
  Activity: inactive
[2]
  Activity: 24.76%

## Nc1nc(Cl)nc2c1ncn2[C@@H]1C2CC2(COP(=O)(O)O)[C@@H](O)[C@H]1O (single isomer, unassigned)
[3]
  Activity: inactive
[4]
  Activity: 6508 mmHg/s
[1]
  Activity: inactive
[2]
  Activity: 22.14%
[17]
  Activity: Active

## CCOP(=O)(OCC)OC[C@@]12C[C@@H]1[C@@H](n1cnc3c(N)nc(Cl)nc31)[C@H](O)[C@@H]2O
[3]
  Activity: inactive
[4]
  Activity: 6711 mmHg/s
[1]
  Activity: inactive
[1]; tested as the 2H-labelled form
  Activity: inactive
[2]
  Activity: 24.71%

## CCOP(=O)(C[C@@]12C[C@@H]1[C@@H](n1cnc3c(N)nc(Cl)nc31)[C@H](O)[C@@H]2O)OCC
[3]
  Activity: inactive
[4]
  Activity: 5946 mmHg/s
[1]
  Activity: inactive
[10]
  solubility: 60 mM (≈ 25.9 mg/mL)

## Nc1nc(Cl)nc2c1ncn2[C@H]1[C@H](O)[C@H](O)[C@]2(CSP(=O)(O)O)C[C@H]12
[3]
  Activity: inactive
[4]
  Activity: 6553 mmHg/s
[1]
  Activity: inactive
[18]
  Activity: 0.492 mm
[19]
  Activity: 0.493 mm

## Nc1nc(Cl)nc2c1ncn2[C@H]1[C@H](O)[C@H](O)[C@]2(COP(=O)(O)O)C[C@H]12
[1]; tested as the 2H-labelled form
  Activity: inactive

## CCOP(=O)(OCC)SC[C@@]12C[C@@H]1[C@@H](n1cnc3c(N)nc(Cl)nc31)[C@H](O)[C@@H]2O
[1]
  Activity: inactive
[2]
  Activity: 24.31%
